Screens from PubChem.
PAFAH2 inh – PAFAH2 enzyme inhibitors, primary screen, biochemical, fluorescence polarization, human. AID 492956, 2010. recombinant PAFAH2, FP-rhodamine activity probe. Platelet-activating factor acetylhydrolase 2, cytoplasmic (Homo sapiens), Q99487. inhibition, % at 3.39 µM. 0.99% of 340,000 active;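 active = inhibition above the mean over all tested compounds plus 3 SD, cut at about 30% in these data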;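 also: inhibitors block probe labeling of enzyme so polarization drops; 0% = enzyme with DMSO and 100% = wells lacking PAFAH2 protein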
GRIN3A LBD mod – binders of NR3A ligand-binding domain, primary screen, biophysical, differential scanning fluorimetry, uHTS. NR3A LBD differential scanning fluorimetry, Tm shift; 0% = protein alone, 100% = glycine-bound protein. 2.5% of 340,000 active. Tm shift relative to glycine control, % at 25 µM. Glutamate receptor ionotropic, NMDA 3A (GRIN3A) ligand-binding domain. AID 1259313, 2017;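 active = melting temperature shift of at least 10% of the positive control shift, at one fixed dose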
PAFAH1B2 FP inh – PAFAH1B2 enzyme inhibitors, primary screen, biochemical, fluorescence polarization, human; AID 492953, 2010; Platelet-activating factor acetylhydrolase IB subunit alpha2 (Homo sapiens), P68402; recombinant PAFAH1B2, FP-rhodamine activity probe; 1.2% of 340,000 active; inhibition, % at 3.39 µM;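 active = inhibition above the mean of all tested compounds plus 3 SD, cut at about 24% in these data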;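 also: 0% = enzyme with DMSO and 100% = wells lacking PAFAH1B2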
pPAFAH inh – pPAFAH enzyme inhibitors, primary screen, biochemical, fluorescence polarization, human; 1.5% of 330,000 active; inhibition, % at 3.39 µM; recombinant pPAFAH, FP-rhodamine probe fluorescence polarization;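 active = inhibition above the mean inhibition across the screen plus 3 SD, cut at about 25% in these data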;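 also: inhibitors block binding of the rhodamine activity-based probe so polarization drops; 0% = enzyme with DMSO and 100% = wells lacking pPAFAH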
Target sequence (Q13093 whole entry, looked up): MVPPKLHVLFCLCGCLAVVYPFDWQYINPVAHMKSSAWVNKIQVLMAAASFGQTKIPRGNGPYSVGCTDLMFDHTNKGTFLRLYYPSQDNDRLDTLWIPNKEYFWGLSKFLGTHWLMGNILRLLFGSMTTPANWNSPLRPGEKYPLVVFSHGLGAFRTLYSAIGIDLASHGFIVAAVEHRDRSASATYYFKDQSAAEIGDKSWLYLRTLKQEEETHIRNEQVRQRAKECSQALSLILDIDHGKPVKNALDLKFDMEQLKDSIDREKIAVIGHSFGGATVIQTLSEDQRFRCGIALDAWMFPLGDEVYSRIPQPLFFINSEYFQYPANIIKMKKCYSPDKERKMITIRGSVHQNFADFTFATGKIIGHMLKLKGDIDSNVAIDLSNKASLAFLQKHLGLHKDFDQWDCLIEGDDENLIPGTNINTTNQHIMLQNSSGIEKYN
PAFAH1B3 inh – PAFAH1B3 enzyme inhibitors, primary screen, biochemical, fluorescence polarization, human; Platelet-activating factor acetylhydrolase IB subunit alpha1 (Homo sapiens), Q15102; recombinant PAFAH1B3, FP-rhodamine probe; inhibition, % at 3.39 µM; 0.28% of 340,000 active;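 active = inhibition above the screen-wide average of all tested compounds plus 3 SD, cut at about 25% in these data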;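 also: 0% = enzyme with DMSO only and 100% = wells lacking PAFAH1B3 protein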
Target sequence (Q15102 whole entry, looked up): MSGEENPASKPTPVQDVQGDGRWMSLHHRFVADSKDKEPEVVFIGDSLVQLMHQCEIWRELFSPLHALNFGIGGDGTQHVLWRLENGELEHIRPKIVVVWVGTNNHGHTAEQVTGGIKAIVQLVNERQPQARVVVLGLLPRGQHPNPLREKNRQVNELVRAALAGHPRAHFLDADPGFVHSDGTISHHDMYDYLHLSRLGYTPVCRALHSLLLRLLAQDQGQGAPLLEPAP
UCH37 DUB inh – inhibitors of human UCH37 deubiquitinase, primary screen, biochemical, Ub-AMC cleavage, fluorescence. Ubiquitin carboxyl-terminal hydrolase isozyme L5 (Homo sapiens), Q9Y5K5. purified proteasome/UCH37. inhibition, % (concentration not given with the values). 0.33% of 330,000 active. AID 588478, 2011;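 active = mean inhibition over replicate wells above about 20%, limit read from the data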;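 also: 0% = compound-free wells with enzyme and 100% = wells lacking proteasome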
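System: Proteasome-associated human UCH37 deubiquitinase; Input: 0.15 nM proteasome in added enzyme buffer; Also added: Ub-AMC substrate from 1 µM stock; Incubation: 30 min compound-proteasome preincubation then 25 min substrate reaction, room temperature; Detection: fluorescence, ex 355 nm, em 460 nm; Read-out: % inhibition of Ub-AMC cleavage fluorescence; Benchmarks: no-proteasome and no-compound wells.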
Starred values were filed as active, the others as inactive. Sampled rows, rich in hits. Any-hit rate of the full collection: about 4.8%.

What do the screens show for `O=[N+]([O-])c1ccc(C=NNc2nc(N3CCCCC3)nc(N3CCCCC3)n2)o1`?
UCH37 DUB inh: 2

How did N#Cc1c(N)sc(=S)c2c1CCCCC2 do in these assays?
PAFAH2 inh: 45*; GRIN3A LBD mod: -2; PAFAH1B2 FP inh: 17; pPAFAH inh: 29*; PAFAH1B3 inh: 23; UCH37 DUB inh: 8

What do the screens show for `CC12CCC(C(=O)NN=Cc3ccc(O)cc3)(OC1=O)C2(C)C` (centres undefined)?
UCH37 DUB inh: 3

What do the screens show for `CCSc1nsc(NC(=O)Nc2cccc(F)c2)n1`?
PAFAH2 inh: -29; GRIN3A LBD mod: 32*; PAFAH1B2 FP inh: 5; pPAFAH inh: -6; PAFAH1B3 inh: 0

How did CCOc1ccc(S(=O)(=O)N2CCC(C(=O)N3CCCCCC3)CC2)cc1Cl do in these assays?
PAFAH2 inh: -4; GRIN3A LBD mod: 13*; PAFAH1B2 FP inh: -6; pPAFAH inh: 1; PAFAH1B3 inh: 0; UCH37 DUB inh: 2

Results for O=C(COC(=O)c1cccc(Oc2ccccc2)c1)NCc1ccco1 ?
PAFAH2 inh: 36*; GRIN3A LBD mod: 3; PAFAH1B2 FP inh: 1; pPAFAH inh: 34*; PAFAH1B3 inh: -5; UCH37 DUB inh: 1

What do the screens show for `COCC(=O)Nc1c(C(=O)Nc2ccc3c(c2)OCO3)oc2ccccc12`?
PAFAH2 inh: 1; GRIN3A LBD mod: -1; PAFAH1B2 FP inh: 4; pPAFAH inh: -9; PAFAH1B3 inh: 11; UCH37 DUB inh: -2

How did COc1cc(C=NNC(=O)c2cccc(S(=O)(=O)N3CCCC3)c2)ccc1O do in these assays?
UCH37 DUB inh: 9

How did CC(=O)Nc1ccc(NC(=O)c2ccc(NC(=O)c3ccccc3)cc2)cc1 do in these assays?
PAFAH2 inh: -16; GRIN3A LBD mod: 28*; PAFAH1B2 FP inh: 4; pPAFAH inh: 2; PAFAH1B3 inh: 2; UCH37 DUB inh: -6

Results for CCOc1cc(C=NO)ccc1OCc1ccc(F)cc1 ?
UCH37 DUB inh: 2

What do the screens show for `Cc1ccc(C=NNC(=O)c2ccccc2OCc2ccc(F)cc2)o1`?
UCH37 DUB inh: 6

How did C=CCc1c(C)nc(-c2ccccc2)nc1NN=C(C)c1ccccc1 do in these assays?
UCH37 DUB inh: 5

How did NC(N)=NN=Cc1ccc(OCc2ccccc2Cl)cc1 do in these assays?
UCH37 DUB inh: 6

What do the screens show for `N#Cc1c(C(F)(F)F)cc(-c2ccccc2)nc1SCc1nc(N)nc(N2CCOCC2)n1`?
PAFAH2 inh: -4; GRIN3A LBD mod: 16*; PAFAH1B2 FP inh: -6; pPAFAH inh: 7; PAFAH1B3 inh: 4; UCH37 DUB inh: 3

How did O=C(NC(Cc1ccccc1)C(=O)O)/C(=C/c1ccccc1)NC(=O)c1cccc(Br)c1 (centres undefined) do in these assays?
PAFAH2 inh: 4; GRIN3A LBD mod: -2; PAFAH1B2 FP inh: -2; pPAFAH inh: -6; PAFAH1B3 inh: 4; UCH37 DUB inh: 31*

How did CCCCCCCCCCS(=O)(=O)N/N=C/c1ccc([N+](=O)[O-])cc1 do in these assays?
PAFAH2 inh: 2; GRIN3A LBD mod: 31*; PAFAH1B2 FP inh: 30*; pPAFAH inh: 10; PAFAH1B3 inh: 8

What do the screens show for `O=C(Cc1cccs1)N=Nc1c(O)[nH]c2ccc(Br)cc12`?
PAFAH2 inh: 7; GRIN3A LBD mod: -3; PAFAH1B2 FP inh: 4; pPAFAH inh: 9; PAFAH1B3 inh: -4; UCH37 DUB inh: 3

What do the screens show for `O=C(CCC(=O)Nc1ccc(F)cc1)NN=Cc1ccc(Br)cc1`?
UCH37 DUB inh: 3

How did Cc1nc2cc(NC(=O)Nc3nccs3)ccc2n1C do in these assays?
PAFAH2 inh: 7; GRIN3A LBD mod: 1; PAFAH1B2 FP inh: 9; pPAFAH inh: 6; PAFAH1B3 inh: 1; UCH37 DUB inh: 2

What do the screens show for `O=C(CN(c1ccc(Cl)c(C(F)(F)F)c1)S(=O)(=O)c1ccccc1)N1CCOCC1`?
PAFAH2 inh: -6; GRIN3A LBD mod: 14*; PAFAH1B2 FP inh: 0; pPAFAH inh: -4; PAFAH1B3 inh: 9; UCH37 DUB inh: 4

Results for Cc1ccc(N=Nc2c(=O)[nH]n3c(C)cc(C)nc23)cc1 ?
PAFAH2 inh: -1; GRIN3A LBD mod: 0; PAFAH1B2 FP inh: 4; pPAFAH inh: -3; PAFAH1B3 inh: 9; UCH37 DUB inh: 8

Results for CCOc1cc2[nH]c(=O)n(CCCC(=O)NCc3ccc(OC)cc3)c(=O)c2cc1OCC ?
PAFAH2 inh: 2; GRIN3A LBD mod: 0; PAFAH1B2 FP inh: 32*; pPAFAH inh: 3; PAFAH1B3 inh: 4; UCH37 DUB inh: -8

Results for Cc1ccc(NC(=O)c2nc[nH]c2C(=O)N2CCN(C(=O)OC(C)(C)C)CC2)cc1 ?
PAFAH2 inh: 2; GRIN3A LBD mod: 12*; PAFAH1B2 FP inh: 4; pPAFAH inh: 2; PAFAH1B3 inh: 2; UCH37 DUB inh: 1

How did COc1cc(OC)c(OC)cc1C=Nn1c(-c2n[nH]c3c2CCC3)n[nH]c1=S do in these assays?
UCH37 DUB inh: -7

How did COc1ccccc1/C=C/C(=O)OCC(=O)NNC(=O)c1ccccc1 do in these assays?
PAFAH2 inh: 14; GRIN3A LBD mod: 0; PAFAH1B2 FP inh: 2; pPAFAH inh: 18; PAFAH1B3 inh: 17; UCH37 DUB inh: -71

How did O=C(N/C=C/c1ccco1)NCc1ccccc1 do in these assays?
PAFAH2 inh: 9; GRIN3A LBD mod: -2; PAFAH1B2 FP inh: -5; pPAFAH inh: 22; PAFAH1B3 inh: -3; UCH37 DUB inh: -2

How did CS(=O)(=O)c1ccc2nc(NC(=O)c3cc4ccccc4o3)sc2c1 do in these assays?
PAFAH2 inh: -4; GRIN3A LBD mod: 26*; PAFAH1B2 FP inh: 5; pPAFAH inh: 5; PAFAH1B3 inh: 1; UCH37 DUB inh: -17

What do the screens show for `O=C(CCn1nnc2ccccc21)Nc1nnc(Cc2ccccc2)s1`?
PAFAH2 inh: 14; GRIN3A LBD mod: -1; PAFAH1B2 FP inh: 27*; pPAFAH inh: 8; PAFAH1B3 inh: 8; UCH37 DUB inh: 1

Results for CCC(=O)NCc1c(C)c(C)n(Cc2ccccc2)c1-n1cccc1 ?
PAFAH2 inh: 5; GRIN3A LBD mod: -3; PAFAH1B2 FP inh: 28*; pPAFAH inh: 5; PAFAH1B3 inh: -1; UCH37 DUB inh: 0
